In the EternaBench riboswitch data:

Tested on: MS2 coat protein
Assay: apparent Kd, MS2 coat protein; higher = weaker binding; RNA-MaP array
Procedure, shortened: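 Designs measured on fewer than 10 clusters were excluded from the data. The rest were RNAs transcribed from sequenced DNA templates on an Illumina sequencing chip and incubated at room temperature, with or without input ligand, with fluorescently labeled MS2 coat protein at 1.5 nM to 3 μM for 0.8–1.5 h at the lowest to 10–20 min at the highest concentrations. Apparent Kd is the median of the per-cluster binding-curve fits.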

[1] = designed as: OFF switch for flavin mononucleotide, no ligand
[2] = ligand present: flavin mononucleotide, designed as: OFF switch for flavin mononucleotide
[3] = designed as: ON switch for flavin mononucleotide, no ligand
[4] = ligand present: flavin mononucleotide, designed as: ON switch for flavin mononucleotide
[5] = designed as: ON switch for theophylline, no ligand
[6] = ligand present: theophylline, designed as: ON switch for theophylline

## UCAGGUCCGAAGAAGGCGAAGCAACAUUACUAUCGAGGAUAUUCUACAUGAGGAUCACCCAUGUCACCAUCGAUGACAGAGAAU
[1]
  apparent Kd: 7.65 nM
[2]
  apparent Kd: 7.93 nM

## GCAGUUGGUCUCUCACAUGAGGAUCACCCAUGUUCUUAGUUUCAGGAUAUAUGAGCGAAUUGCGGAUAGAAGGGAAACAGUCAC
[1]
  apparent Kd: 41.6 nM
[2]
  apparent Kd: 49.7 nM

## GGCGUAUCAGGAUAUGCGUUUUGAGACAUGAGGAUCACCCAUGUCCUUAGCUCAGUUAAAGCAGAAGGGAUUAUUA
[1]
  apparent Kd: 16.9 nM
[2]
  apparent Kd: 34.1 nM

## GUGUUCACUGCAGGAUAUGUACAUGAGGAUCACCCAUGUUGAAACGGCUGGAAUCGGCAGAUGAAACAGAAGGGCAUGAAAAUU
[3]
  apparent Kd: 12.8 nM
[4]
  apparent Kd: 9.09 nM

## UCUCAAAUAAAUAUCAUACAUGAGGAUCACCCAUGUCACCGAUAGGAUAUGCGCGUUUCCCACCUGCAGAAGGAUCAAACUGUA
[3]
  apparent Kd: 15.4 nM
[4]
  apparent Kd: 13.4 nM

## CAAGAGUUAGAAGGAUAUACAAGAUGCUGAAAGAAACGUGAACAAAACAUGAGGAUCACCCAUGUGAAGAAGGUCAAAUAGAAA
[1]
  apparent Kd: 10.4 nM
[2]
  apparent Kd: 9.21 nM

## AAGUAGGAAGGAUAUACAUGAGGAUCACCCAUGUAAGGCAUUUGGCUAUAAUCGUUAAGUAGAAGGUCCUGCCG
[1]
  apparent Kd: 8.6 nM
[2]
  apparent Kd: 8.2 nM

## UUGAUCUGACGAGGAUAUAUCAUAACACCUUUGAUAGAAGGCGUGAUCGACAUGAGGAUCACCCAUGUGCGUGACUUUGGUAGU
[3]
  apparent Kd: 11.6 nM
[4]
  apparent Kd: 10.8 nM

## CACACCGCAGUGAGGAUAUACCAACUGAACGUUGAGUAGAAGGCACAUGAGGAUCACCCAUGUCACUACUGACA
[1]
  apparent Kd: 8.62 nM
[2]
  apparent Kd: 35.7 nM

## GCCUUAGGGGCAGGAUAUUUCGAGGACCUCAACAUGAGGAUCACCCAUGUACCGCAAUCGUCUCUAAAGAAGGGCCUCUUGCUC
[3]
  apparent Kd: 53.9 nM
[4]
  apparent Kd: 28.5 nM

## GAAAUCAGAGAGAAGGGUUUACAUCCGACAUGAGGAUCACCCAUGUAGUAAAACUACGACAACUAACAGGAUAUCACUGGCACC
[3]
  apparent Kd: 208 nM
[4]
  apparent Kd: 176 nM

## UGUAGCCGCGAGAAGGUAAGCUAAGGAUGUGGUAUCAACGACUACAUGAGGAUCACCCAUGUGCUUAAGGAUAUCGAGGUGGAG
[3]
  apparent Kd: 62.5 nM
[4]
  apparent Kd: 104 nM

## AAGUUGAGCACAAAGGAUAUUUGUAAACAAACAUGAGGAUCACCCAUGUGAACAAUAGUACAUACAAAGAAGGUUGAGAUACAUGU
[3]
  apparent Kd: 54.2 nM
[4]
  apparent Kd: 25.9 nM

## AUCACUGAGCGAGGAUAUUAUUUCAAAUCAACGACGAUCCUACACAUGAGGAUCACCCAUGUUAGUAAGAAGGCGCGCCAGAUG
[1]
  apparent Kd: 62.5 nM
[2]
  apparent Kd: 93.5 nM

## UCGGCACAUGAGGAUCACCCAUGUAAGGAUAUACGAAGCUUGCAGUCGCUGUUAUUUGGUAGAAGGUACCCUCG
[1]
  apparent Kd: 14.5 nM
[2]
  apparent Kd: 12.5 nM

## AUUUUAAACAAGAAGGGCUUACGCAAGCUGAGAGCAGGAUAUUGACAUGAGGAUCACCCAUGUAUUAGACCAUAAGAUCCCAUU
[1]
  apparent Kd: 20.5 nM
[2]
  apparent Kd: 20.6 nM

## AUUUCUUCGGUCAGGAUAUCUAGUGUAACGCGGUCAGAGAAGGGACAUGAGGAUCACCCAUGUGUGACUCUCUG
[1]
  apparent Kd: 5.77 nM
[2]
  apparent Kd: 5.9 nM

## GGGGGUUGGACAGGAUAUAGAGGUCUCGUGUGGAGAUGCACAACGACAUGAGGAUCACCCAUGUGCUAGAAGGGUCUGCGAUAG
[3]
  apparent Kd: 19.3 nM
[4]
  apparent Kd: 16.1 nM

## AGUGGUGCAACUGAUACCAGAUUUAUACGAGACAUGAGGAUCACCCAUGUCGAAAGACAAAUCCCUUGGCAGCAGACACGAUCCC
[5]
  apparent Kd: 9.42 nM
[6]
  apparent Kd: 8.85 nM

## GUUAGCACUUAAGGAUAUUGGAAGCGCGUCGUCCAAGAAGGUAAGUUCUUCGUCGACAUGAGGAUCACCCAUGUCAUGCAUGGC
[1]
  apparent Kd: 16.5 nM
[2]
  apparent Kd: 11.8 nM

## GCAAGAGAGCAGAAGGUUGAGGGCGUUCCCGUUUACAUGAGGAUCACCCAUGUUGCUAACAUGUCAAAGGAUAUGCCUAACGCU
[1]
  apparent Kd: 70.8 nM
[2]
  apparent Kd: 63.8 nM

## GAGAGAAAGCCAGGAUAUUAGAACUAGGCACAUGAGGAUCACCCAUGUGGUGAUGAUCAUAAGACUAAGAAGGGGCACCGGAUU
[3]
  apparent Kd: 521 nM
[4]
  apparent Kd: 450 nM

## AUGAUCGAACAGAAGGCACGGUGACAGUUAAAGUGAGGAUAUGUAGACAUGAGGAUCACCCAUGUUACUAUACACGGGUCUAUC
[1]
  apparent Kd: 15.1 nM
[2]
  apparent Kd: 45.9 nM

## AUUUGACAUGAGGAUCACCCAUGUGACUUGUCGUGAGGAUAUUAUUGAAAUCUAUGUCAUUAAGAAGGCACAAUUU
[3]
  apparent Kd: 32.7 nM
[4]
  apparent Kd: 16.5 nM

## UACAUGAGGAUCACCCAUGUCAAACCGUUCUAGGACUAGGUAAGAAGGGUCAUCCUACAAUGUUGACAGGAUAUUACGUAGCUG
[3]
  apparent Kd: 348 nM
[4]
  apparent Kd: 71.3 nM

## UAUCGCGCGGCGGCCGCCACUAAUGGCAGAUCUGUCGACUAACAUGAGGAUCACCCAUGUCUAACUAGGACCGGGCCCAAGUUGU
Designed as: ON switch for tryptophan, no ligand
  apparent Kd: 47.5 nM
Ligand present: tryptophan, designed as: ON switch for tryptophan
  apparent Kd: 40.2 nM

## GCUUAGAAACCUGAUACCAGUCAGCCCUAUGACAUGAGGAUCACCCAUGUGAUACUCACGGACCCUUGGCAGCAGGGUCGAUUAC
[5]
  apparent Kd: 695 nM
[6]
  apparent Kd: 429 nM

## GCUUGACAUGAGGAUCACCCAUGUAAAUGAGAGACAGGAUAUACGAGACACGUAGGGUAGGUAGAAGGGUCGACUG
[3]
  apparent Kd: 15.1 nM
[4]
  apparent Kd: 9.69 nM

## CGAAUCAACCGGCAGGAUAUGAAAACUAAAACAUGAGGAUCACCCAUGUCGGACAAGAACAUGAUACAGAAGGGCCACGUAACAAG
[3]
  apparent Kd: 95.5 nM
[4]
  apparent Kd: 26.3 nM

## GACGUGUCGCAGAAGGUGGCGAGGAUAGACAUGAGGAUCACCCAUGUGGGACGCGUUAGGUCUGCCAAGGAUAUGCGCAACUCU
[1]
  apparent Kd: 54.3 nM
[2]
  apparent Kd: 28.7 nM

## UCGGGUAAGCAGAAGGCACUAGAUUCUCUUUCAGCGAUAUAACAUGAGGAUCACCCAUGUAGAGGUGAGGAUAUGCAGAAACGC
[3]
  apparent Kd: 169 nM
[4]
  apparent Kd: 83.9 nM

## CAUAUGUUAGGAUAUAAGUUUAGAUCAUGCGUGUUUAUGGCUUAGAAGGAACAUGAGGAUCACCCAUGUAACAG
[1]
  apparent Kd: 21.2 nM
[2]
  apparent Kd: 22.3 nM

## GAACGGAGAGAAGGAUAUGGCAUAUUGCCUCACAUGAGGAUCACCCAUGUCAAGACAAAGCGAUCCCAGAAGGUCUCACAACAU
[3]
  apparent Kd: 60.1 nM
[4]
  apparent Kd: 26.8 nM

## CGUGCAUGCUAGUAGGAUAUCCCGCAUGAAACAUGAGGAUCACCCAUGUAGAAGAUCUAUGAUCGGGAGAAGGACUCGUGAGAAAC
[3]
  apparent Kd: 34.6 nM
[4]
  apparent Kd: 12.1 nM

## AUAGCAAAAGUGAGGAUAUUCGACAUAGAACGCAUGAAGAAGGCACAUGAGGAUCACCCAUGUUCUCGUUAGUA
[1]
  apparent Kd: 10.6 nM
[2]
  apparent Kd: 14.1 nM

## UUCGACAGCGUGAGGAUAUCUACAUCGGGUAGGUGAGAGAAGGCACAUGAGGAUCACCCAUGUUCUGAAGAGCA
[1]
  apparent Kd: 16 nM
[2]
  apparent Kd: 19.9 nM

## CGCCGUACGUCAGGAUAUCACAAUUGGAUCCAUCACAUGAGGAUCACCCAUGUUUACAAGUAGAAUGAGAAGGGACAAGGAUAA
[3]
  apparent Kd: 49.3 nM
[4]
  apparent Kd: 43.8 nM

## UUUAGACGGCAGAAGGCGGGCUCGCGCGGUGUACAUGAGGAUCACCCAUGUGUUUGCCAUCUACCCGAGGAUAUGCAGUGAUGG
[3]
  apparent Kd: 39.4 nM
[4]
  apparent Kd: 13.2 nM

## GUUGAGGUGGUAGGAUAUAGUUUACACAUGAGGAUCACCCAUGUAUUCUAGACUUCAAGCCUCACCUAGAAGGACCCGUGCAAA
[1]
  apparent Kd: 4.91 nM
[2]
  apparent Kd: 4.75 nM

## CACAUGAGGAUCACCCAUGUUCGUUCACUUCAUGUAAUGAUUAGAAGGUCACGCGCCUAUCUGCUGAAGGAUAUAAUCCCGAAA
[1]
  apparent Kd: 11.1 nM
[2]
  apparent Kd: 10.1 nM

## CAUAGCAAAAGUGAUACCAGAGUUCGAGGGAACAUGAGGAUCACCCAUGUGCUUGUACAACUCCCUUGGCAGCACAGAGCAAUUA
[5]
  apparent Kd: 23.1 nM
[6]
  apparent Kd: 10.3 nM

## GCCUAGCUAGGAUAUACCAGAGUGUAUACUUAUGUGGAUCGACAUGAGGAUCACCCAUGUAGAAGGAGCAAGAU
[1]
  apparent Kd: 30.8 nM
[2]
  apparent Kd: 58 nM

## UCCUACAAAGUCAGGAUAUUCGCACAGUCACGAGGGAAGAAGGGACAUGAGGAUCACCCAUGUAUUUACGCGUA
[1]
  apparent Kd: 20.4 nM
[2]
  apparent Kd: 27.2 nM

## UCACGGUCAGGAUAUCCUACCUUAGGGCAACCAUGGUAAACGGAGAAGGGACAUGAGGAUCACCCAUGUACAGC
[1]
  apparent Kd: 12.9 nM
[2]
  apparent Kd: 26.8 nM

## AACAUUAGAGGAUAUAUCAUCUUUCACAUGAGGAUCACCCAUGUUCCUCAGUGUUAGUGUAUAGAAGGCUAAGACA
[1]
  apparent Kd: 279 nM
[2]
  apparent Kd: 26.9 nM

## GACCGUGUCAAUCAUCAUCAACAUGAGGAUCACCCAUGUACCAAGGAUAUCUCGCACUACAAGUCAGAGAAGGUGGGUUUACUC
[3]
  apparent Kd: 241 nM
[4]
  apparent Kd: 152 nM

## AAACAUACGUGAGGAUAUCCCGUUUGAGAGGCUAGUAUCAUCGAAACAUGAGGAUCACCCAUGUCGGAGAAGGCACUACAGGAG
[3]
  apparent Kd: 6.63 nM
[4]
  apparent Kd: 6.6 nM

## CUCAUGAGGAAGAAGGAUUAGGUCAGUGCAGUAAUAGGAUAUUCGUAACACAUGAGGAUCACCCAUGUCUACUCCGGAGCGACA
[3]
  apparent Kd: 182 nM
[4]
  apparent Kd: 81.1 nM

## AAAUAUAAUCAGAAGGGUUGCUAAACAUGAGGAUCACCCAUGUGAUAACGAUACGAGUAAAUCGAACAGGAUAUGAUGCAGGUU
[3]
  apparent Kd: 16.5 nM
[4]
  apparent Kd: 12 nM

## AGCGCCUUAUCAGGAUAUAUGCGCAUGAAGUAGGUACACAUGAGGAUCACCCAUGUCCGGGGAACAUAGAAGGGAUAGAAGUAG
[3]
  apparent Kd: 86.9 nM
[4]
  apparent Kd: 48.7 nM

## GGUUCAUCGUCGGCCGCCACUCACAUGAGGUGGAGCUGUAAACAUGAGGAUCACCCAUGUUGUUAGAGGACCGGGACGUGACGGC
Designed as: OFF switch for tryptophan, no ligand
  apparent Kd: 33.8 nM
Ligand present: tryptophan, designed as: OFF switch for tryptophan
  apparent Kd: 36.7 nM

## CAACGACAUGAGGAUCACCCAUGUGAGGAUAUCUACUUGAUCAGGUAACUGCUUCCGAAGAGAAGGCACGGUGA
[1]
  apparent Kd: 20.4 nM
[2]
  apparent Kd: 19.5 nM

## CAAGUAGUGGCAUUAACAUGAGGAUCACCCAUGUUGUGCGUCAGAAGGGCUCUAAUGGAUAACCAGCAGGAUAUGAUUUUCAUC
[3]
  apparent Kd: 6.92 nM
[4]
  apparent Kd: 6.89 nM

## AAGGGUCAACAGAAGGUUGUCGAACAUUGCGCCAAAGGAUAUGUCUACCGUUUAAGCGUUCGUCACAUGAGGAUCACCCAUGUU
[3]
  apparent Kd: 26.8 nM
[4]
  apparent Kd: 18.3 nM
